Assay results published in ChEMBL document CHEMBL5058577, “EUbOPEN Chemogenomics Library 2 (Multiplex)” (2022).

System: Fibroblast
Experiment: Multiplex assay against human fibroblast
Assay type: toxicity, cell-based
Summary of the method: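 At seeding, live cells were stained with Hoechst33342, BioTracker Green Microtubule Cytoskeleton Dye, MitoTracker Red and Annexin V Alexa Fluor 680. After compound addition they were imaged on a CQ1 microscope at 37°C and 5% CO2, and CellPathfinder machine-learning gating sorted them into Hoechst high-intensity objects or normal cells, with normal cells further split into healthy, pyknosed or fragmented nuclei and pyknosed cells into mitotic or apoptotic. Tubulin, mitochondrial-mass and membrane-permeability phenotypes are given as per cents of cells with healthy nuclei.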

[1] = 12 h, 1 µM, compound concentration 1 uM, replicate 1
[2] = 12 h, 1 µM, compound concentration 1 uM, replicate 2
[3] = 12 h, 10 µM, compound concentration 10 uM, replicate 1
[4] = 12 h, 10 µM, compound concentration 10 uM, replicate 2
[5] = 24 h, 1 µM, compound concentration 1 uM, replicate 1
[6] = 24 h, 1 µM, compound concentration 1 uM, replicate 2
[7] = 24 h, 10 µM, compound concentration 10 uM, replicate 1
[8] = 24 h, 10 µM, compound concentration 10 uM, replicate 2
[9] = 48 h, 1 µM, compound concentration 1 uM, replicate 1
[10] = 48 h, 1 µM, compound concentration 1 uM, replicate 2
[11] = 48 h, 10 µM, compound concentration 10 uM, replicate 1
[12] = 48 h, 10 µM, compound concentration 10 uM, replicate 2

## CCc1cc2cc(NS(=O)(=O)c3ccc(C#N)cc3)ccc2n(CC)c1=O
[1]
  Population Apoptotic (%): 42%
  Population Fragmented Nuclei (%): 16%
  Population Healthy Nuclei (%): 64%
  Population Hoechst High Intensity Objects (%): 1%
  Population Membrane Permeable-Phenotype (%): 1%
  Population Mitochondria Different-Phenotype (%): 3%
  Population Mitotic Cells (%): 57%
  Population Normal (%): 98%
  Population Pyknosed Nuclei (%): 18%
  Population Tubulin-Different-Phenotype (%): 24%
  Total Cell Count: 157
[2]
  Population Fragmented Nuclei (%): 27%
  Population Healthy Nuclei (%): 40%
  Population Hoechst High Intensity Objects (%): 6%
  Population Membrane Permeable-Phenotype (%): 9%
  Population Mitochondria Different-Phenotype (%): 7%
  Population Normal (%): 93%
  Population Pyknosed Nuclei (%): 32%
  Population Tubulin-Different-Phenotype (%): 39%
  Total Cell Count: 173
[3]
  Population Apoptotic (%): 42%
  Population Fragmented Nuclei (%): 18%
  Population Healthy Nuclei (%): 54%
  Population Hoechst High Intensity Objects (%): 1%
  Population Membrane Permeable-Phenotype (%): 1%
  Population Mitochondria Different-Phenotype (%): 5%
  Population Mitotic Cells (%): 57%
  Population Normal (%): 98%
  Population Pyknosed Nuclei (%): 26%
  Population Tubulin-Different-Phenotype (%): 65%
  Total Cell Count: 133
[4]
  Population Apoptotic (%): 18%
  Population Fragmented Nuclei (%): 19%
  Population Healthy Nuclei (%): 43%
  Population Hoechst High Intensity Objects (%): 5%
  Population Membrane Permeable-Phenotype (%): 12%
  Population Mitochondria Different-Phenotype (%): 6%
  Population Mitotic Cells (%): 81%
  Population Normal (%): 94%
  Population Pyknosed Nuclei (%): 37%
  Population Tubulin-Different-Phenotype (%): 74%
  Total Cell Count: 153
[5]
  Population Apoptotic (%): 53%
  Population Fragmented Nuclei (%): 19%
  Population Healthy Nuclei (%): 63%
  Population Hoechst High Intensity Objects (%): 5%
  Population Membrane Permeable-Phenotype (%): 1%
  Population Mitochondria Different-Phenotype (%): 4%
  Population Mitotic Cells (%): 46%
  Population Normal (%): 94%
  Population Pyknosed Nuclei (%): 17%
  Population Tubulin-Different-Phenotype (%): 26%
  Total Cell Count: 157
[6]
  Population Apoptotic (%): 43%
  Population Fragmented Nuclei (%): 26%
  Population Healthy Nuclei (%): 48%
  Population Hoechst High Intensity Objects (%): 6%
  Population Membrane Permeable-Phenotype (%): 9%
  Population Mitochondria Different-Phenotype (%): 8%
  Population Mitotic Cells (%): 56%
  Population Normal (%): 93%
  Population Pyknosed Nuclei (%): 25%
  Population Tubulin-Different-Phenotype (%): 51%
  Total Cell Count: 164
[7]
  Population Apoptotic (%): 50%
  Population Fragmented Nuclei (%): 19%
  Population Healthy Nuclei (%): 58%
  Population Hoechst High Intensity Objects (%): 2%
  Population Membrane Permeable-Phenotype (%): 1%
  Population Mitochondria Different-Phenotype (%): 6%
  Population Mitotic Cells (%): 50%
  Population Normal (%): 97%
  Population Pyknosed Nuclei (%): 22%
  Population Tubulin-Different-Phenotype (%): 59%
  Total Cell Count: 130
[8]
  Population Apoptotic (%): 32%
  Population Fragmented Nuclei (%): 22%
  Population Healthy Nuclei (%): 38%
  Population Hoechst High Intensity Objects (%): 9%
  Population Membrane Permeable-Phenotype (%): 6%
  Population Mitochondria Different-Phenotype (%): 12%
  Population Mitotic Cells (%): 67%
  Population Normal (%): 90%
  Population Pyknosed Nuclei (%): 39%
  Population Tubulin-Different-Phenotype (%): 72%
  Total Cell Count: 145
[9]
  Population Apoptotic (%): 52%
  Population Fragmented Nuclei (%): 24%
  Population Healthy Nuclei (%): 59%
  Population Hoechst High Intensity Objects (%): 3%
  Population Membrane Permeable-Phenotype (%): 0%
  Population Mitochondria Different-Phenotype (%): 4%
  Population Mitotic Cells (%): 47%
  Population Normal (%): 96%
  Population Pyknosed Nuclei (%): 15%
  Population Tubulin-Different-Phenotype (%): 27%
  Total Cell Count: 150
[10]
  Population Apoptotic (%): 37%
  Population Fragmented Nuclei (%): 33%
  Population Healthy Nuclei (%): 50%
  Population Hoechst High Intensity Objects (%): 5%
  Population Membrane Permeable-Phenotype (%): 12%
  Population Mitochondria Different-Phenotype (%): 8%
  Population Mitotic Cells (%): 62%
  Population Normal (%): 94%
  Population Pyknosed Nuclei (%): 16%
  Population Tubulin-Different-Phenotype (%): 60%
  Total Cell Count: 156
[11]
  Population Apoptotic (%): 60%
  Population Fragmented Nuclei (%): 17%
  Population Healthy Nuclei (%): 62%
  Population Hoechst High Intensity Objects (%): 1%
  Population Membrane Permeable-Phenotype (%): 1%
  Population Mitochondria Different-Phenotype (%): 12%
  Population Mitotic Cells (%): 40%
  Population Normal (%): 98%
  Population Pyknosed Nuclei (%): 19%
  Population Tubulin-Different-Phenotype (%): 61%
  Total Cell Count: 129
[12]
  Population Fragmented Nuclei (%): 30%
  Population Healthy Nuclei (%): 48%
  Population Hoechst High Intensity Objects (%): 7%
  Population Membrane Permeable-Phenotype (%): 18%
  Population Mitochondria Different-Phenotype (%): 7%
  Population Mitotic Cells (%): 39%
  Population Normal (%): 92%
  Population Pyknosed Nuclei (%): 20%
  Population Tubulin-Different-Phenotype (%): 69%
  Total Cell Count: 145
